NTR1 agonist = activates human neurotensin receptor 1 | 330,000 compounds, 0.17% hits | NTR1-U2OS beta-arrestin-GFP spot imaging, agonist mode | P30989 | activation, % at 20 µM;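 active = activation at or above 40% of the spot to cytoplasm intensity ratio, with at least 20 cells analyzed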
PLC-gamma1 inh = PLC-gamma1 (human) inhibition, primary screen. P19174. purified PLC-gamma1, fluorogenic substrate, fluorescence. inhibition, % at 12.2 µM. 370,000 compounds, 0.84% hits. AID 720700; in the data active = inhibition above about 9.5%
Arr AP2 block = human beta-arrestin and AP2 interaction inhibition | inhibition, % at 10 µM | FITC-arrestin peptide / GST-AP2 beads, flow cytometry; AP2 beta2 appendage carries R879A mutation | 340,000 compounds, 0.31% hits;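 active = inhibition above a set limit, near 3 SD of compounds lacking own fluorescence, cut at about 54% in these data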
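test system = AP2 appendage R879A on GSH beads | buffer or medium = PBS plus Tween 20 (0.05%) and BSA (0.1%) | incubation = 12 min plus 1 h, RT | detection = bead flow cytometry, FITC channel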
PLC-beta3 inh = inhibitors of human phospholipase C beta3; Purified PLC-beta3, fluorogenic substrate, fluorescence; inhibition, % at 12.2 µM; 370,000 compounds, 0.18% hits; Q01970; AID 720704
PLCgamma1 ctr = PLC-gamma1 inhibition, counter-screen for PLC-beta3 hits. purified PLC-gamma1, fluorogenic substrate, fluorescence. inhibition, % at 12.3 µM. shares compounds with PLC-gamma1 inh. 3,300 compounds, 3.1% hits; in the data active = inhibition above about 9.5%
PLCbeta3 conf = human PLC-beta3 inhibition, confirmation. shares compounds with PLC-gamma1 inh. purified PLC-beta3, fluorogenic substrate fluorescence. inhibition, % at 12.3 µM. 3,300 compounds, 1% hits
A number is an active result; n = inactive; x = no result shown. A selection: hits, their analogues and other compounds. The true share with any hit is near 1.3%. Rule as the data show it, unless noted: active = inhibition above about 11%; inactive = the rest.

SMILES	NTR1 agonist	PLC-gamma1 inh	Arr AP2 block	PLC-beta3 inh	PLCgamma1 ctr	PLCbeta3 conf
COCC(C)n1c(SCc2nc(N)nc(Nc3ccccc3C)n2)nc2ccccc2c1=O (stereo not drawn)	n	11	n	n	n	n
Cc1nn(-c2ccccc2)c2sc(C(=O)NC3CCCCCC3)cc12	x	n	x	n	x	x
Cc1ccc(S(=O)(=O)N2CCC(C(=O)NC3CCCC3)CC2)cc1Cl	n	n	n	n	x	x
C=CCCC1CN(CC=C)S(=O)(=O)c2c(F)cccc2O1 (stereo not drawn)	x	n	x	n	x	x
c1ccc(CN2CCN(C(c3ccccc3)c3ccccc3)CC2)cc1	n	10.7	n	n	n	n
COc1ccccc1CNC(=O)CN1C(=O)NC2(CCCCCCC2)C1=O	n	n	n	n	x	x
O=C(N1CCC(n2nc(-c3ccccc3)oc2=O)CC1)C1(c2ccccc2)CCCC1	x	n	x	n	x	x
CC1=C(c2ccccc2)CCC1=O	n	n	n	n	x	x
CC(C)C[C@H](NC1(C(=O)NCCc2c[nH]c3ccccc23)CCOCC1)C(=O)NCCCc1ccccc1	x	n	x	n	x	x
O=C(C#Cc1cccc([N+](=O)[O-])c1)c1ccccc1	n	x	n	x	x	x
CC(C)C12CN3CC(C(C)C)(CN(C1)C3c1ccc3c(c1)OCO3)C2=O (stereo not drawn)	n	n	n	12	n	n
CC(=O)C1=C(C)N(Cc2ccc(Cl)cc2)C(=S)NC1c1cccc(Br)c1 (stereo not drawn)	x	n	x	n	x	x
CCn1c(SCC(=O)NN=Cc2cccc(OCc3ccccc3)c2)nnc1-c1ccc(OC)c(OC)c1	x	n	x	n	x	x
CC12CN3CC(C)(CN(C1)C3c1ccc3c(c1)OCO3)C2 (stereo not drawn)	n	n	n	n	x	x
COc1cc(CN2CCC(C)CC2)ccc1OCc1ccccc1	n	15	n	n	n	n
Cc1cc2c(c(=O)o1)[C@@]1(C(=O)N(C)c3cc(Br)ccc31)C1=C(CCCC1=O)O2	x	n	x	n	x	x
Cc1c(C(=O)O)sc2ncn(C)c(=O)c12	n	14	n	n	n	n
CC(C)Nc1nc(NC(C)C)nc(Nn2cnnc2)n1	n	n	n	n	x	x
O=S(=O)(c1ccccc1)N(CC(F)(F)F)c1ccc(C(O)(C(F)(F)F)C(F)(F)F)cc1	x	12	x	n	n	n
Cc1ccc(CNC(=O)O[C@H]2CC[C@@]34CCCN3C(=O)CCC[C@H]4C2)o1	x	n	x	n	x	x
CCc1ccccc1NC(=O)CC1SCCNC1=O (stereo not drawn)	n	11	n	n	n	n
CN1CCS/C1=C/C=C1/SC(=S)N(Cc2ccccc2)C1=O	x	n	n	n	x	x
CCCCOCCCNC(=O)C[C@H]1C[C@@]2(C(=O)OC)C(=C[C@H](C(C)C)O[C@@H]2C2CC2)N(Cc2ccc(Cl)cc2Cl)C1=O	x	n	x	n	x	x
S=C(NCCCNC(=S)Nc1ccccc1)Nc1ccccc1	n	13	n	n	n	n
COc1cc(OC)c(S(=O)(=O)Nc2ccccc2NC(=O)CN2CCOCC2)cc1NC(C)=O	n	15	n	n	n	n
SMILES	NTR1 agonist	PLC-gamma1 inh	Arr AP2 block	PLC-beta3 inh	PLCgamma1 ctr	PLCbeta3 conf
CC(C)Nc1nc(NC(C)C)nc(N(C)n2cnnc2)n1	n	9.9	n	n	n	n
CC(C)CCNC(=O)C(c1ccncc1)N(C(=O)Cn1nnc(-c2ccc(F)cc2)n1)c1ccccc1F (stereo not drawn)	n	10.1	n	n	n	n
Cn1c(N)c(C(=O)COC(=O)c2cc(-c3ccccc3)nc3ccccc23)c(=O)n(Cc2ccccc2)c1=O	n	x	n	x	x	x
Cc1cccc(Nc2nc(N)c([N+](=O)[O-])c(N3CC(C)OC(C)C3)n2)c1 (stereo not drawn)	n	n	n	n	x	x
COCCNCCCOc1ccc(Br)cc1Cl	n	11	n	n	9.5	n
C[C@@]12C(=O)N(c3cccc(F)c3)C(=O)N1[C@@H]1c3ccccc3OC[C@@H]1[C@H]2c1ccccc1	n	10.0	n	n	n	n
O=C(/C=N/O)Nc1ccc(F)cc1	n	9.5	n	n	n	n
CN1C(=O)N(C)C2(c3ccccc3)NC(=O)NC12c1ccccc1 (stereo not drawn)	n	n	n	n	x	x
COc1cc(C23CCCN(CCC(C(C)(C)C)C2)C32OCCO2)cc(OC)c1OC (stereo not drawn)	x	11	x	n	n	n
